# Assay results reported in ChEMBL document CHEMBL1121899, “Biological activities of photoaffinity labeling analogues of kinins and their irreversible effects on kinin receptors” (1981).
# Where a SMILES comes first, the peptide text is derived from it.
# Columns and labels:
# [1] = species: Oryctolagus cuniculus; experiment: The compound was tested in vitro (2.0 uM) on rabbit jugular vein for residual response in absence of ultraviolet light; type: functional
# In short: (§1)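 Jugular vein strips were treated exactly as in the photolabeling protocol (scavenger 100 µM (4'-amino)Phe plus analogue) but without light. Residual BK response was measured 60 min after the last treatment against reference tissues. Results were discarded if reference tissues lost over 25% sensitivity.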
# [2] = target: T1, B1 bradykinin receptor (Homo sapiens) (UniProt P46663); experiment: Intrinsic activity was determined; type: functional; conditions: Oryctolagus cuniculus
# T1 sequence (whole entry): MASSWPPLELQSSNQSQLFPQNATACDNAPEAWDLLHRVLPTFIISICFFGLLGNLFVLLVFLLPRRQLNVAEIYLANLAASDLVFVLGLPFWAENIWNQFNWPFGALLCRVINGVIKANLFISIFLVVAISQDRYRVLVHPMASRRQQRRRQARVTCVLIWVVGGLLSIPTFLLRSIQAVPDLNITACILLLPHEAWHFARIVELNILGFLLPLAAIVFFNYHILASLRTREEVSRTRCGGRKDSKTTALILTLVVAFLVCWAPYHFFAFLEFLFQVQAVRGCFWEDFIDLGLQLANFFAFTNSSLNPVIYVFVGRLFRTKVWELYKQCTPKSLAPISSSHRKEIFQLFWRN
# [3] = target: T2, B2 bradykinin receptor (Homo sapiens) (UniProt P30411); experiment: In vitro 50 % Maximal response in jugular vein expressing B2 receptor; type: functional; conditions: Oryctolagus cuniculus
# T2 sequence (whole entry): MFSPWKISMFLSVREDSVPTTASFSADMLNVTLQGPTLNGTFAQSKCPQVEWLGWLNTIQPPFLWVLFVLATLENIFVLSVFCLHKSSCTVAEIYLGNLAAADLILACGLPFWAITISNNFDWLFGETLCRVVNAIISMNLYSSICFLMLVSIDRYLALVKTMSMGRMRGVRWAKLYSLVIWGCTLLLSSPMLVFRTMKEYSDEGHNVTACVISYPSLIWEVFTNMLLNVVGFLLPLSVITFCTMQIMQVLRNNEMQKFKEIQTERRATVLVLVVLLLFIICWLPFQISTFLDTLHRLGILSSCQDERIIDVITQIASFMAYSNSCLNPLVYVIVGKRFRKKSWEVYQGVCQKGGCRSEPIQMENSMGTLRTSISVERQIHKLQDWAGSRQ
# In short: (§2)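 Isolated rabbit jugular vein strips were equilibrated about 2 h with protease inhibitor SQ 14225 (100 ng/mL) under incandescent light, with no UV. pD₂ was taken as −log of the half-maximal concentration. Relative affinity is given as percent of BK. Specificity was checked by desensitization with BK or an analogue. Antagonists were given as pA₂ from the ID₅₀ that reduces a double agonist dose to a single-dose response.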
# [4] = target: T2, B2 bradykinin receptor (Homo sapiens); experiment: Percent agonistic activity in rabbit jugular vein expressing B2 receptor relative to bradykinin; type: functional; conditions: Oryctolagus cuniculus; in short: as §2
# [5] = species: Oryctolagus cuniculus; experiment: The compound was tested in vitro on rabbit aorta for residual response in absence of ultraviolet light; type: functional
# In short: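 Aorta strips were treated as in the photolabeling protocol but without light, or with light alone. Residual [des-Arg⁹]BK response was measured 60 min later against reference tissues. Darkroom testing was done in triplicate for the visible-light-absorbing analogue.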
# [6] = species: Oryctolagus cuniculus; experiment: In vitro 50 % Maximal response in rabbit aorta expressing B1 receptor; type: functional; conditions: read-out: ED50 (the source's name)
# [7] = species: Oryctolagus cuniculus; experiment: The compound was tested in vitro on rabbit aorta for residual response in presence of ultraviolet light; type: functional
# In short: (§3)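 Aorta strips in cycloheximide were challenged twice with [des-Arg⁹]BK and checked with 3 µM noradrenaline and 0.2 µM [Sar¹]angiotensin II. They were then incubated with 100 µM (4'-amino)Phe plus the photolabel and irradiated 10 min around 365 nm (18 mW/cm²). This was done once or twice. Residual [des-Arg⁹]BK response at 60 min was expressed as percent of reference tissues.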
# [8] = species: Oryctolagus cuniculus; experiment: Competitive protection towards rabbit aorta in the presence of light; type: functional
# In short: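 Rabbit aorta strips (B1), with cycloheximide 10 µg/mL present after 3 h equilibration. Tissue pretreated with 50 µM [Leu⁸,des-Arg⁹]BK before the photolabel, scavenger (4'-amino)Phe 100 µM, and 10 min irradiation around 365 nm (18 mW/cm²). Residual [des-Arg⁹]BK response read 60 min after treatment, relative to reference tissues.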
# [9] = species: Oryctolagus cuniculus; experiment: The compound was tested in vitro (0.1 uM) on rabbit jugular vein for residual response in presence of ultraviolet light; type: functional
# In short: (§4)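 Jugular vein strips were challenged twice with BK and checked with 1 µM [Nle¹¹]substance P and 7 µM histamine. They were then incubated with 100 µM (4'-amino)Phe plus the photolabel and irradiated 10 min around 365 nm (18 mW/cm²) at maximal contraction or after 5 min. This was done once or twice. BK response at 60 min was expressed as percent of reference tissues, rechecked every 45 min.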
# [10] = species: Oryctolagus cuniculus; experiment: The compound was tested (0.5 micro M) in vitro on rabbit jugular vein for residual response in presence of ultraviolet light; type: functional; in short: as §4
# [11] = test system: B2 bradykinin receptor (Oryctolagus cuniculus); experiment: In vitro 50 % Maximal response in jugular vein expressing B2 receptor
# [12] = test system: B2 bradykinin receptor (Oryctolagus cuniculus); experiment: In vitro 50 % Maximal response in rabbit jugular vein expressing B2 receptor
# [13] = species: Oryctolagus cuniculus; experiment: The compound was tested in vitro (3 uM) on rabbit jugular vein for residual response in absence of ultraviolet light; type: functional; in short: as §1
# [14] = test system: B2 bradykinin receptor (Oryctolagus cuniculus); experiment: Relative affinity against B2 receptor relative to bradykinin
# [15] = test system: B2 bradykinin receptor (Oryctolagus cuniculus); experiment: Agonistic activity (pD2) in rabbit jugular vein expressing B2 receptor relative to bradykinin
# [16] = species: Oryctolagus cuniculus; experiment: The compound was tested in vitro (0.1 uM) on rabbit aorta for residual response in presence of ultraviolet light; type: functional; conditions: in the assay text read “rabbit jugular vein” for “rabbit aorta”; in short: as §3
# [17] = species: Oryctolagus cuniculus; experiment: The compound was tested in vitro (0.2 uM) on rabbit jugular vein for residual response in presence of ultraviolet light; type: functional; in short: as §4
# [18] = species: Oryctolagus cuniculus; experiment: The compound was tested in vitro (1.0 uM) on rabbit jugular vein for residual response in presence of ultraviolet light; type: functional; in short: as §4
# [19] = species: Oryctolagus cuniculus; experiment: Competitive protection towards rabbit jugular vein in the presence of light; type: functional
# In short: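 Rabbit jugular vein strips (B2), with SQ 14225 100 ng/mL present after about 2 h equilibration. 5 µM BK added before the photolabel, scavenger (4'-amino)Phe 100 µM, and 10 min irradiation around 365 nm (18 mW/cm²). Residual BK response read 60 min after treatment, relative to reference tissues.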
EC50 [6],Molecule,Alpha E [2],ED50 [3],Relative affinity [4],further results
–,N#[N+]c1ccc(C[C@H](NC(=O)[C@@H]2CCCN2C(=O)[C@H](CO)NC(=O)[C@H](Cc2ccccc2)NC(=O)CNC(=O)[C@@H]2CCCN2C(=O)[C@@H]2CCCN2C(=O)[C@@H](N)CCCN=C(N)N)C(=O)N[C@@H](CCCN=C(N)N)C(=O)O)cc1 (HELM PEPTIDE1{R.P.P.G.F.S.P.[N#[N+]c1ccc(C[C@H](N[*:1])C(=O)[*:2])cc1].R}$$$$V2.0),1,25 nM,9%,Response [1]: 94%
824 nM,N#[N+]c1ccc(C[C@H](NC(=O)[C@@H]2CCCN2C(=O)[C@H](CO)NC(=O)[C@H](Cc2ccccc2)NC(=O)CNC(=O)[C@@H]2CCCN2C(=O)[C@@H]2CCCN2C(=O)[C@@H](N)CCCN=C(N)N)C(=O)O)cc1,1,–,–,Response [5]: 95%
> 100000 nM,NC(N)=NCCC[C@H](N)C(=O)N1CCC[C@H]1C(=O)N1CCC[C@H]1C(=O)NCC(=O)N[C@@H](Cc1ccccc1)C(=O)N[C@@H](CO)C(=O)N1CCC[C@H]1C(=O)N[C@@H](Cc1ccc([N+](=O)[O-])cc1)C(=O)O,–,–,–,Response [7]: 76%; Competitive protection [8]: 75
–,NC(N)=NCCC[C@H](NC(=O)[C@H](Cc1ccc([N+](=O)[O-])cc1)NC(=O)[C@@H]1CCCN1C(=O)[C@H](CO)NC(=O)[C@H](Cc1ccccc1)NC(=O)CNC(=O)[C@@H]1CCCN1C(=O)[C@@H]1CCCN1C(=O)[C@@H](N)CCCN=C(N)N)C(=O)O (HELM PEPTIDE1{R.P.P.G.F.S.P.[O=C([C@H](Cc1ccc([N+](=O)[O-])cc1)N[*:1])[*:2]].R}$$$$V2.0),1,6.6 nM,25%,Response [9]: 91%
–,NC(N)=NCCC[C@H](NC(=O)[C@H](Cc1ccccc1)NC(=O)[C@@H]1CCCN1C(=O)[C@H](CO)NC(=O)[C@H](Cc1ccc([N+](=O)[O-])cc1)NC(=O)CNC(=O)[C@@H]1CCCN1C(=O)[C@@H]1CCCN1C(=O)[C@@H](N)CCCN=C(N)N)C(=O)O (HELM PEPTIDE1{R.P.P.G.[O=C([C@H](Cc1ccc([N+](=O)[O-])cc1)N[*:1])[*:2]].S.P.F.R}$$$$V2.0),1,–,7%,Response [10]: 88%; ED50 [11]: 24 nM; pD [12]: 7.62 M
–,N#[N+]c1ccc(C[C@H](NC(=O)CNC(=O)[C@@H]2CCCN2C(=O)[C@@H]2CCCN2C(=O)[C@@H](N)CCCN=C(N)N)C(=O)N[C@@H](CO)C(=O)N2CCC[C@H]2C(=O)N[C@@H](Cc2ccccc2)C(=O)N[C@@H](CCCN=C(N)N)C(=O)O)cc1 (HELM PEPTIDE1{R.P.P.G.[N#[N+]c1ccc(C[C@H](N[*:1])C(=O)[*:2])cc1].S.P.F.R}$$$$V2.0),1,25 nM,–,Response [13]: 92%; Relative affinity [14]: 9%; pD [15]: 7.73 M
–,H-RPPGFSPFR-OH [BRADYKININ],1,1.65 nM,100%,Response [16]: 92%
8560 nM,[N-]=[N+]=Nc1ccc(C[C@H](NC(=O)[C@@H]2CCCN2C(=O)[C@H](CO)NC(=O)[C@H](Cc2ccccc2)NC(=O)CNC(=O)[C@@H]2CCCN2C(=O)[C@@H]2CCCN2C(=O)[C@@H](N)CCCN=C(N)N)C(=O)O)cc1,0,–,–,Response [7]: 37%; Competitive protection [8]: 95
437 nM,NC(N)=NCCC[C@H](N)C(=O)N1CCC[C@H]1C(=O)N1CCC[C@H]1C(=O)NCC(=O)N[C@@H](Cc1ccc([N+](=O)[O-])cc1)C(=O)N[C@@H](CO)C(=O)N1CCC[C@H]1C(=O)N[C@@H](Cc1ccccc1)C(=O)O,1,–,–,Response [7]: 92%
–,[N-]=[N+]=Nc1ccc(C[C@H](NC(=O)[C@@H]2CCCN2C(=O)[C@H](CO)NC(=O)[C@H](Cc2ccccc2)NC(=O)CNC(=O)[C@@H]2CCCN2C(=O)[C@@H]2CCCN2C(=O)[C@@H](N)CCCN=C(N)N)C(=O)N[C@@H](CCCN=C(N)N)C(=O)O)cc1 (HELM PEPTIDE1{R.P.P.G.F.S.P.[[N-]=[N+]=Nc1ccc(C[C@H](N[*:1])C(=O)[*:2])cc1].R}$$$$V2.0),1,7 nM,23%,Response [17]: 85%
–,[N-]=[N+]=Nc1ccc(C[C@H](NC(=O)CNC(=O)[C@@H]2CCCN2C(=O)[C@@H]2CCCN2C(=O)[C@@H](N)CCCNC(=N)N)C(=O)N[C@@H](CO)C(=O)N2CCC[C@H]2C(=O)N[C@@H](Cc2ccccc2)C(=O)N[C@@H](CCCNC(=N)N)C(=O)O)cc1 (HELM PEPTIDE1{R.P.P.G.[[N-]=[N+]=Nc1ccc(C[C@H](N[*:1])C(=O)[*:2])cc1].S.P.F.R}$$$$V2.0),1,10 nM,17%,Response [18]: 44%; Competitive protection [19]: 91
